16 compounds from ChEMBL document CHEMBL1165958, “Compounds from Acorus tatarinowii: determination of absolute configuration by quantum computations and cAMP regulation activity” (J Nat Prod, 2010) can be followed below.

Active and inactive are the calls of the source. The rule behind the calls is not given here.

For the assay, the species on record is Mus musculus. The assay can be described thus: Induction of cAMP level in mouse NIE115 cells at 50 uM after 30 mins by Alphascreen cAMP assay. The class given is functional, cell-based. The gist of the method: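 N1E-115 neuroblastoma cells exposed to each test compound at 50 µM. Intracellular cAMP measured by AlphaScreen and read out as counts per second (cps). Values reported as means with standard error of the mean. Significance marked at p < 0.05, 0.01 and 0.001.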
On to `CC(=O)O[C@@H]1C[C@H](C)[C@@]2(CC=C(C)C(=O)C2)[C@@H]1C(C)C`, for which the outcome was inactive.
With `C/C=C/c1cc(OC)c(OC)cc1OC` the entry was “inactive”; with `CC1=CC[C@@]2(CC1=O)[C@H](C(C)C)[C@H](O)C[C@@H]2C`, “inactive”; with `COc1cc(OC)c(OC)cc1CC(C)=O`, “Active”.
For `CC1=CC[C@@]2(CC1=O)[C@@H](C(C)C)C(=O)C[C@@H]2C`, the result was inactive.
The entry for `C/C=C\c1cc(OC)c(OC)cc1OC` is “inactive”.
The entry for `CCC(=O)c1cc(OC)c(OC)cc1OC` is “Active”.
With `COc1cc(OC)c(C(=O)C(C)=O)cc1OC` the entry was “Active”.
Turning to `C/C=C\c1ccc(OC)c(OC)c1`, the result was inactive.
The entry for `C=C1CC[C@@H]2[C@@](O)(C1)[C@H](C(C)C)CC[C@@]2(C)O` is “inactive”; for `COc1cc(OC)c(C(c2cc(OC)c(OC)cc2OC)[C@@H](C)O)cc1OC` it is “Active”.
With `COc1cc(OC)c(OC)cc1/C=C\C=O` the entry was “Active”; with `C[C@H]1CC[C@H]2C(C)(C)C(=O)[C@@]3(C)C[C@@H](O)[C@@]12C3`, “inactive”; with `COc1cc(OC)c(OC)cc1C=O`, “Active”.
With `COc1ccc(CC(C)=O)cc1OC` the entry was “inactive”; with `CC1=CC[C@]2(CC1=O)[C@@H](C)CC(=O)[C@H]2C(C)C`, “inactive”.
